From ChEMBL document CHEMBL1250529, “Retinobenzaldehydes as proper-trafficking inducers of folding-defective P23H rhodopsin mutant responsible for retinitis pigmentosa” (Bioorg Med Chem, 2010)
Active and inactive are the calls of the source. The calls are words filed in the database; no cut-off is given here.

Experiments:
[1] = test system: Rhodopsin (Homo sapiens), P08100 [P23H]; test: Induction of subcellular localization of HA-tagged human rhodopsin P23H mutant on HEK293 cell surface by immunofluorescence microscopy; format: cell-based
[2] = test system: HEK293; test: Upregulation of HA-tagged rhodopsin P23H expression in HEK293 cell surface by ELISA; format: functional, cell-based; details: Homo sapiens
Outline: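 HEK293 in poly-lysine-coated wells transfected with HA-tagged human P23H rhodopsin; 2–3 h later compounds in DMEM/5% FBS (0.1% DMSO final) for 20 h. Non-permeabilized cells fixed, blocked, HRP-anti-HA 1.5 h rt, chemiluminescent readout. Background-subtracted signal expressed relative to untreated cells (=1.0); ≥2 independent experiments (n >4).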

[3] = Cytotoxicity against HEK293 cells by WST-1 assay; format: cell-based; details: human
Outline: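 HEK293 cells, poly-Lys-coated wells (1 × 10^4 cells/well), grown 16–20 h, then exposed to compounds in DMEM/5% FBS (0.1% DMSO final) for 20–22 h. WST-1 added, 2 h, A405 read. Viability = treated/vehicle absorbance after background (no-cell wells) subtraction; CC50 derived from dose curves.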

Activity [1]	Structure (SMILES)	Activity [2]	CC50 [3] [µM]
Active	CC1=C(/C=C/C(C)=C/C=C\C(C)=C\C=O)C(C)(C)CCC1 [RHODOPSIN]	Dose-dependent effect	23
	O=C(O)c1ccc(COC(=O)c2cc(C(F)(F)F)cc(C(F)(F)F)c2)cc1		> 100
	O=Cc1ccc(COC(=O)c2cc(C(F)(F)F)cc(C(F)(F)F)c2)cc1		> 100
	CC1(C)CCC(C)(C)c2cc(C(=O)NCc3ccc(C=O)cc3)ccc21		49
	CC1(C)CCC(C)(C)c2cc(C(=O)OCc3ccc(C=O)cc3)ccc21		48
	O=C(OCc1ccc(B(O)O)cc1)c1cc(C(F)(F)F)cc(C(F)(F)F)c1		49
	CC(C)(C)c1ccc(C(=O)OCc2ccc(C=O)cc2)cc1		63
	NC(=O)c1ccc(COC(=O)c2cc(C(F)(F)F)cc(C(F)(F)F)c2)cc1		> 100
Active	CC1=C(/C=C/C(C)=C\C=C\C(C)=C\C=O)C(C)(C)CCC1 [ISO RHODOPSIN]	Dose-dependent effect	28
	O=Cc1ccc(COC(=O)c2ccc3c(c2)CCCC3)cc1		> 100
	CC(C)(C)c1cc(C(=O)OCc2ccc(C=O)cc2)cc(C(C)(C)C)c1		34
	CC(C)(C)c1cccc(C(=O)OCc2ccc(C=O)cc2)c1		73
